Measured values as given in ChEMBL document CHEMBL1944512, “Discovery of a novel chemotype of potent human ENaC blockers using a bioisostere approach. Part 1: quaternary amines” (Bioorg Med Chem Lett, 2012).

Key:
[1] = Inhibition of human ENaC in HBE cells by short-circuit current technique; type: cell-based
[2] = tested on: HBE; experiment: Inhibition of human ENaC in HBE cells at 30 uM by short-circuit current technique; type: cell-based
[3] = Thermodynamic solubility of the compound at pH 1 after 24 hrs of post-equilibriation by shake-flask method; type: physicochemical; settings: buffer, read-out: Therm_solubility
[4] = Thermodynamic solubility of the compound at pH 4 after 24 hrs of post-equilibriation by shake-flask method; type: physicochemical; settings: buffer, read-out: Therm_solubility
[5] = Thermodynamic solubility of the compound at pH 6.8 after 24 hrs of post-equilibriation by shake-flask method; type: physicochemical; settings: buffer, read-out: Therm_solubility
[6] = Thermodynamic solubility of the compound at pH 9 after 24 hrs of post-equilibriation by shake-flask method; type: physicochemical; settings: buffer, read-out: Therm_solubility
[7] = species on record: Homo sapiens; experiment: Ratio of amiloride IC50 to compound IC50 for human ENaC
[8] = Inhibition of guinea pig ENaCbeta1/gamma1 expressed in FRT cells by short-circuit current technique; type: cell-based; settings: Cavia porcellus
Procedure, shortened: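 Fischer rat thyroid cells transiently infected with guinea-pig ENaC were used to measure channel blockade, and the value is reported as an IC50.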

[9] = tested on: Cavia porcellus; experiment: Blockade of tracheal potential difference in it dosed Dunkin Hartley guinea pig at 1hr; type: functional; settings: Trachea
[10] = Permeability from apical to basal side of human Caco2 cells; type: ADME, cell-based; settings: Caco-2, read-out: permeability
[11] = Permeability from basal to apical side of human Caco2 cells; type: ADME, cell-based; settings: Caco-2, read-out: permeability
[12] = biological target: T1, Voltage-gated inwardly rectifying potassium channel KCNH2 (Homo sapiens, UniProt Q12809); experiment: Binding affinity to human ERG channel
T1 sequence (Q12809 whole entry): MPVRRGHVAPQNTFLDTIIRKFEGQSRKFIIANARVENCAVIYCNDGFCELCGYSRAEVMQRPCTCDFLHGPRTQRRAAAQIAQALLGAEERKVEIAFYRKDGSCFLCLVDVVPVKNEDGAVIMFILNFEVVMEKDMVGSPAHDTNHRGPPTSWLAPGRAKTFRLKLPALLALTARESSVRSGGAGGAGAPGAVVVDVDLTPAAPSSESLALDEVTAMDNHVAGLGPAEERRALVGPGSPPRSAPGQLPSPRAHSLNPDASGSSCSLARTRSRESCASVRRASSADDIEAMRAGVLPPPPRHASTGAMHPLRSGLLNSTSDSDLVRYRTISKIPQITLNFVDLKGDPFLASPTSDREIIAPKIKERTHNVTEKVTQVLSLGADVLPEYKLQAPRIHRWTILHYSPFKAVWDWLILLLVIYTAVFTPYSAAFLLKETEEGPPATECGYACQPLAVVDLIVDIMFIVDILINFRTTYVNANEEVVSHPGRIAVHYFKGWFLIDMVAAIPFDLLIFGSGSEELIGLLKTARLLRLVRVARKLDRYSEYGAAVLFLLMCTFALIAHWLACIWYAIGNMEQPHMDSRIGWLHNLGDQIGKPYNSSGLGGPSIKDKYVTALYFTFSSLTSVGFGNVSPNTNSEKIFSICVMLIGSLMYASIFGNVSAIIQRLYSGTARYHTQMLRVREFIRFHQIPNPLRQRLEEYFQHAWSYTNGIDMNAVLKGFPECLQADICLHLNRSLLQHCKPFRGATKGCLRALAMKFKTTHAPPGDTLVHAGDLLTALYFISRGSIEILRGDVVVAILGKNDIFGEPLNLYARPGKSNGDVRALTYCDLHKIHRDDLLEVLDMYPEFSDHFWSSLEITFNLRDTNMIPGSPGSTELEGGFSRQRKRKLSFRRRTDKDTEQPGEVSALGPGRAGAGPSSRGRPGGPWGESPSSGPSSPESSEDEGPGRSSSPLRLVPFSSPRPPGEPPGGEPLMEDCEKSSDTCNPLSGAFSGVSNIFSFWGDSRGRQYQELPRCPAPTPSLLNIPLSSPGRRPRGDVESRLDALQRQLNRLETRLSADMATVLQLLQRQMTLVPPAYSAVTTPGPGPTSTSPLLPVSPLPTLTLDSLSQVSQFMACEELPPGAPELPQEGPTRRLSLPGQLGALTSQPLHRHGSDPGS

[13] = biological target: T1, Voltage-gated inwardly rectifying potassium channel KCNH2; experiment: Inhibition of human ERG channel by patch clamp assay

Molecule C[N+](C)(CCCCNS(=O)(=O)c1ccc(Cl)cc1)CCNC(=O)c1nc(Cl)c(N)nc1N has an IC50 [1] of 250 nM.
C[N+](C)(CCNC(=O)c1nc(Cl)c(N)nc1N)CCNS(=O)(=O)c1ccc(Cl)cc1 gave an IC50 [1] of 1120 nM.
In the case of COc1ccc(CCC[N+](CCCc2ccc(OC)cc2)(CCCc2ccc(OC)cc2)CCNC(=O)c2nc(Cl)c(N)nc2N)cc1, the IC50 [1] is reported as 37 nM.
C[N+](C)(CCCCNC(=O)Cc1ccccc1)CCNC(=O)c1nc(Cl)c(N)nc1N gave an IC50 [1] of 950 nM.
In the case of CN(C)CCCCNC(=O)c1nc(Cl)c(N)nc1N, the inhibition [2] is reported as less than 60%.
Work on CN(C)CCCNC(=O)c1nc(Cl)c(N)nc1N yielded an IC50 [1] of 17400 nM.
In the case of C[N+](C)(CCCCNC(=O)Cc1ccc(Cl)cc1)CCNC(=O)c1nc(Cl)c(N)nc1N, the IC50 [1] is reported as 720 nM.
CNCCNC(=O)c1nc(Cl)c(N)nc1N gave an IC50 [1] of 4570 nM.
Work on C[N+](C)(CCCCNC(=O)CCc1ccc(Cl)cc1)CCNC(=O)c1nc(Cl)c(N)nc1N yielded an IC50 [1] of 160 nM.
COc1ccc(CCC[N+](C)(CCCc2ccc(OC)cc2)CCNC(=O)c2nc(Cl)c(N)nc2N)cc1.[Br-] showed an IC50 [1] of 13 nM, a solubility thermodynamic at 24 h [3] of 600 µg/mL and a solubility thermodynamic at 24 h [4] of 500 µg/mL. The solubility thermodynamic at 24 h [5] was 900 µg/mL, the solubility thermodynamic at 24 h [6] was 1000 µg/mL and the Ratio IC50 [7] was 100.
Work on C[N+](C)(CCCCCNS(=O)(=O)c1ccc(Cl)cc1)CCNC(=O)c1nc(Cl)c(N)nc1N yielded an IC50 [1] of 960 nM.
In the case of C[N+](C)(CCCNS(=O)(=O)c1ccc(Cl)cc1)CCNC(=O)c1nc(Cl)c(N)nc1N, the IC50 [1] is reported as 290 nM.
For C[N+](C)(C)CCNC(=O)c1nc(Cl)c(N)nc1N, the IC50 [1] was 5810 nM.
Work on C[N+](C)(CCCCNC(=O)c1ccc(Cl)cc1)CCNC(=O)c1nc(Cl)c(N)nc1N yielded an IC50 [1] of 510 nM.
Molecule Cc1ccc(C(=O)NCCCC[N+](C)(C)CCNC(=O)c2nc(Cl)c(N)nc2N)cc1 has an IC50 [1] of 880 nM.
With C[N+](C)(CCCNC(=O)c1ccc(Cl)cc1)CCNC(=O)c1nc(Cl)c(N)nc1N the IC50 [1] was 740 nM.
Work on N=C(N)NC(=O)c1nc(Cl)c(N)nc1N [AMILORIDE] yielded an IC50 [1] of 220 nM, an IC50 [8] of 540 nM and an ED50 [9] of 0.016 mg/kg.
C[N+](C)(CCCCNC(=O)CCc1ccc(OCc2ccccc2)cc1)CCNC(=O)c1nc(Cl)c(N)nc1N showed an IC50 [1] of 80 nM.
For N/C(=N\C(=O)c1nc(Cl)c(N)nc1N)NCc1ccccc1 [BENZAMIL], the IC50 [1] was 20 nM.
For CN(C)CCNC(=O)c1nc(Cl)c(N)nc1N, the IC50 [1] was 4780 nM.
With C[N+](C)(CCCCNC(=O)c1ccccc1)CCNC(=O)c1nc(Cl)c(N)nc1N the IC50 [1] was 1230 nM.
With NCCNC(=O)c1nc(Cl)c(N)nc1N the IC50 [1] was 3970 nM.
With Cc1ccc(CC(=O)NCCCC[N+](C)(C)CCNC(=O)c2nc(Cl)c(N)nc2N)cc1 the IC50 [1] was 750 nM.
Molecule COc1ccc(CCC[N+](C)(C)CCNC(=O)c2nc(Cl)c(N)nc2N)cc1.[Br-] has an IC50 [1] of 270 nM, a solubility thermodynamic at 24 h [3] of 4800 µg/mL and a solubility thermodynamic at 24 h [4] of 4900 µg/mL. For the same molecule, the solubility thermodynamic at 24 h [5] was 5000 µg/mL, the solubility thermodynamic at 24 h [6] was 4700 µg/mL and the IC50 [8] was 180 nM. The ED50 [9] was 0.044 mg/kg, the Papp A→B [10] was 0.93 ×10⁻⁶ cm/s and the Papp B→A [11] was 1.67 ×10⁻⁶ cm/s.
Cc1ccc(CCC(=O)NCCCC[N+](C)(C)CCNC(=O)c2nc(Cl)c(N)nc2N)cc1 showed an IC50 [1] of 590 nM.
CN(C)CCN(C)C(=O)c1nc(Cl)c(N)nc1N gave an IC50 [1] greater than 30000 nM.
With C[N+](C)(CCCCNC(=O)Cc1ccc(OCc2ccccc2)cc1)CCNC(=O)c1nc(Cl)c(N)nc1N.[Br-] the IC50 [1] was 60 nM, the Papp A→B [10] was 3.33 ×10⁻⁶ cm/s and the Papp B→A [11] was 2.55 ×10⁻⁶ cm/s. The IC50 [12] was 330 nM and the IC50 [13] was 10800 nM.
For C[N+](C)(CCNC(=O)c1ccc(Cl)cc1)CCNC(=O)c1nc(Cl)c(N)nc1N, the IC50 [1] was 1660 nM.
C[N+](C)(CCCCNC(=O)CCc1ccccc1)CCNC(=O)c1nc(Cl)c(N)nc1N showed an IC50 [1] of 910 nM.
In the case of C[N+](C)(CCCCCNC(=O)c1ccc(Cl)cc1)CCNC(=O)c1nc(Cl)c(N)nc1N, the IC50 [1] is reported as 750 nM.
